IC50 data for 18 compounds are collected here from ChEMBL document CHEMBL1127551, “(6,7-Diaryldihydropyrrolizin-5-yl)acetic acids, a novel class of potent dual inhibitors of both cyclooxygenase and 5-lipoxygenase” (J Med Chem, 1994).

One test concerns the target T1, Cyclooxygenase (Bos taurus, UniProt O62664+O62698).
T1 sequence (O62664 whole entry): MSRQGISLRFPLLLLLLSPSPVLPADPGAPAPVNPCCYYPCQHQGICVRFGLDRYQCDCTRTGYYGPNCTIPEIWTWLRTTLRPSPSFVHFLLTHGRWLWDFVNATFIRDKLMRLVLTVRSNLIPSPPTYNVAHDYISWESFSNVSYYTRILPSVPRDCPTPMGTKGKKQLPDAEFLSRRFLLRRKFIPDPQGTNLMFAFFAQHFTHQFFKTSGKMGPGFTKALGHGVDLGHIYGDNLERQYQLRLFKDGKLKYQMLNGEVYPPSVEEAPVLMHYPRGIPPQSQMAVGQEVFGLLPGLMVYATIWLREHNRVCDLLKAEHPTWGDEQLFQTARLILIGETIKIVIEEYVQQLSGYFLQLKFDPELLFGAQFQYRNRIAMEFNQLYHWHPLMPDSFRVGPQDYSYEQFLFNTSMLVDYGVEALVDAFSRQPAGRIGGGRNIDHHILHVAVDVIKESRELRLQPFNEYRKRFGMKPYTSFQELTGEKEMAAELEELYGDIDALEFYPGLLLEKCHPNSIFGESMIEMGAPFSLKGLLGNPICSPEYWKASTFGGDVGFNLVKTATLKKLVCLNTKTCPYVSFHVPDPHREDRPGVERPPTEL
T1 sequence (O62698 whole entry): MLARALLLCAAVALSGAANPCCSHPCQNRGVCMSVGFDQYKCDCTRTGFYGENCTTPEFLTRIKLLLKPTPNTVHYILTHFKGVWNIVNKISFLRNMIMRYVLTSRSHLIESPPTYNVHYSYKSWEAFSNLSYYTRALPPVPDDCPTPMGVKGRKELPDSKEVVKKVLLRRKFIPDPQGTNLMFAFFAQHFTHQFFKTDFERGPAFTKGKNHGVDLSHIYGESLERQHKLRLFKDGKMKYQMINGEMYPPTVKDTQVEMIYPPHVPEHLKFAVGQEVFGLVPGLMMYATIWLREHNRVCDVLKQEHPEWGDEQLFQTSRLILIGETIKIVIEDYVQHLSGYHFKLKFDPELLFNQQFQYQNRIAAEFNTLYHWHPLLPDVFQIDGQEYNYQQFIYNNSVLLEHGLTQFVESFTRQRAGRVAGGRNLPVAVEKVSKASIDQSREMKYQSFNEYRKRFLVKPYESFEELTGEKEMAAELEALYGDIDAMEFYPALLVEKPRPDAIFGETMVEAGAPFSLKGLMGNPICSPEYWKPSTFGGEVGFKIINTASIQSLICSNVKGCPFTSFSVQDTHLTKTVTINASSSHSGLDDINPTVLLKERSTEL
Put plainly: Inhibition of Prostaglandin G/H synthase in bovine thrombocyte intact cell assay. In outline:
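Intact thrombocytes isolated from fresh bovine blood by ficoll gradient centrifugation. Cells incubated with test compound, then stimulated with Ca-ionophore A 23187. IC50 taken as the average of at least two determinations.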

In test [1] the target is T2, Arachidonate 5-lipoxygenase (Bos taurus, UniProt Q9BEG3).
T2 sequence (Q9BEG3 whole entry): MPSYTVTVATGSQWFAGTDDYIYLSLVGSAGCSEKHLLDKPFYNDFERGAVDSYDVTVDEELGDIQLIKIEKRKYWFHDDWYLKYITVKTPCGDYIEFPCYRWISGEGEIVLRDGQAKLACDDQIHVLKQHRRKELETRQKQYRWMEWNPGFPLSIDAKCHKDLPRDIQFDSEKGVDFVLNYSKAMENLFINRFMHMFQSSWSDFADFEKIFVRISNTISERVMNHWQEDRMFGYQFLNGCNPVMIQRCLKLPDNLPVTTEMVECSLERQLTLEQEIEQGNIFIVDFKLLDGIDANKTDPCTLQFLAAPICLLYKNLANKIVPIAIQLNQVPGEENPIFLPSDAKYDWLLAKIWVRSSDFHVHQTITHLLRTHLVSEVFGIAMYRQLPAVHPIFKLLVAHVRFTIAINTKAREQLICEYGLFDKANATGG
Kind of test: Inhibition of 5-lipoxygenase in bovine PMNL cell assay. Type of test: cell-based. In outline:
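Intact polymorphonuclear leukocytes isolated from fresh bovine blood by ficoll gradient centrifugation. Cells incubated with test compound, then stimulated with Ca-ionophore A 23187. IC50 taken as the average of at least two determinations.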

For test [2], the target named is T3, Polyunsaturated fatty acid 5-lipoxygenase (Homo sapiens, UniProt P09917).
T3 sequence (P09917 whole entry): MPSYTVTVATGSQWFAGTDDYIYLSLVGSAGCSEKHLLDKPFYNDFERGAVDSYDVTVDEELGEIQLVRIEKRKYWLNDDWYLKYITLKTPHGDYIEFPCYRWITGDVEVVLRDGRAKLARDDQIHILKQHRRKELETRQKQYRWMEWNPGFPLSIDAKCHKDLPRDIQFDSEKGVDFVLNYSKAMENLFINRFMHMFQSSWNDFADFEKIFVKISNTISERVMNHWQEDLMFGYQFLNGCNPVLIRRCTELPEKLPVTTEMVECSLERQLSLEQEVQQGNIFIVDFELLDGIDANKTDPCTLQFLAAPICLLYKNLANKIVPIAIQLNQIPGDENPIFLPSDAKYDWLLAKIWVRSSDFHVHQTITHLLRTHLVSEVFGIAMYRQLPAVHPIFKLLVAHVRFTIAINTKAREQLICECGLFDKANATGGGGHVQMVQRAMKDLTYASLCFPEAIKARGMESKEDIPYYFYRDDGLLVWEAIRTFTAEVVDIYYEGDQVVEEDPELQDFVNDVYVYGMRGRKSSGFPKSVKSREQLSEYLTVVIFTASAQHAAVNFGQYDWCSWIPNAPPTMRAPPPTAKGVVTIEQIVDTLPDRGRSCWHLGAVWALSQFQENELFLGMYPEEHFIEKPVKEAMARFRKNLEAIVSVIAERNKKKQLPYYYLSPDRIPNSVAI
Kind of test: Inhibition of human 5-lipoxygenase in human cells. Type of test: cell-based. In outline: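 Intact PMNL isolated by Ficoll gradient centrifugation from fresh human blood; cells incubated with test compound, then stimulated with Ca-ionophore A 23187; 5-LO inhibition expressed as IC50.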

As for `CC1(C)Cc2c(-c3ccccc3)c(-c3ccc(N)cc3)c(CC(=O)O)n2C1`, the results for the IC50 (on Cyclooxygenase; in test [1]) were 1 µM and 6 µM, respectively.
For `CC1(C)Cc2c(-c3ccccc3)c(-c3ccc([N+](=O)[O-])cc3)c(CC(=O)O)n2C1`, the IC50 on Cyclooxygenase is 0.03 µM; in test [1], 1.5 µM.
With `O=C(O)Cc1c(-c2ccc(Cl)cc2)c(-c2ccccc2)c2n1CCC2`, the half-maximal inhibitory concentration (IC50) was 2 µM against Cyclooxygenase and 1.6 µM in test [1].
With `CC(=O)Nc1ccc(-c2c(-c3ccccc3)c3n(c2CC(=O)O)CC(C)(C)C3)cc1`, the values for the half-maximal inhibitory concentration (IC50) (on Cyclooxygenase; in test [1]) were 0.8 µM and 10 µM, respectively.
Consider `CC1(C)Cc2c(-c3ccccc3)c(-c3ccc(F)cc3)c(CC(=O)O)n2C1`, for which the results for the half-maximal inhibitory concentration (IC50) (on Cyclooxygenase; in test [1]) were 3.2 µM and > 10 µM, respectively.
`CC1(C)Cc2c(-c3ccccc3)c(-c3cccc(Cl)c3)c(CC(=O)O)n2C1`: the IC50 against Cyclooxygenase was 3.6 µM; in test [1], 1.7 µM.
As for `CC1(C)Cc2c(-c3ccccc3)c(-c3ccc(Cl)c(Cl)c3)c(CC(=O)O)n2C1`, the values for the IC50 (on Cyclooxygenase; in test [1]) were 4.5 µM and 1.7 µM, respectively.
For the compound `CC1(C)Cc2c(-c3ccccc3)c(-c3ccc(Cl)c(Cl)c3Cl)c(CC(=O)O)n2C1`, the IC50 stood at 12 µM at Cyclooxygenase and 1.8 µM in test [1].
For the compound `CC1(C)Cc2c(-c3ccccc3)c(-c3ccccc3)c(CC(=O)O)n2C1`, the figures for the IC50 (at Cyclooxygenase; in test [1]) were 0.1 µM and 4 µM, respectively.
The corresponding values for `CC1(C)Cc2c(-c3ccccc3)c(-c3ccc(O)cc3)c(CC(=O)O)n2C1` are 1.6 µM and 7.7 µM.
Turning to `CC1(C)Cc2c(-c3ccccc3)c(-c3ccc(Oc4ccccc4)cc3)c(CC(=O)O)n2C1`, the concentration for half-maximal inhibition (IC50) against Cyclooxygenase is 2 µM; in test [1], 1.6 µM.
The corresponding values for `CC1(C)Cc2c(-c3ccccc3)c(-c3cc(Cl)ccc3Cl)c(CC(=O)O)n2C1` are 12 µM and 4.3 µM.
Consider `CC1(C)Cc2c(-c3ccccc3)c(-c3ccc(Cl)cc3Cl)c(CC(=O)O)n2C1`, for which the IC50 at Cyclooxygenase was 18 µM; in test [1] it was 2.1 µM.
In the case of `COc1ccc(-c2c(-c3ccccc3)c3n(c2CC(=O)O)CC(C)(C)C3)cc1`, the IC50 was determined as 0.1 µM at Cyclooxygenase and 0.24 µM in test [1].
As to `CC1(C)Cc2c(-c3ccccc3)c(-c3ccccc3Cl)c(CC(=O)O)n2C1`, the figures for the 50% inhibitory concentration (IC50) (against Cyclooxygenase; in test [1]) were 61 µM and 4.4 µM, respectively.
In the case of `CC1(C)Cc2c(-c3ccc(Cl)cc3)c(-c3ccccc3)c(CC(=O)O)n2C1`, the values for the IC50 (against Cyclooxygenase; in test [1]) were 3.4 µM and 5.2 µM, respectively.
As for `CC1(C)Cc2c(-c3ccccc3)c(-c3ccc(C(C)(C)C)cc3)c(CC(=O)O)n2C1`, the IC50 at Cyclooxygenase was 20 µM; in test [1], 0.18 µM.
Regarding `CC1(C)Cc2c(-c3ccccc3)c(-c3ccc(Cl)cc3)c(CC(=O)O)n2C1` [LICOFELONE], the IC50 against Cyclooxygenase worked out at 0.21 µM; in test [2] it was 0.23 µM; in test [1] it was 0.18 µM.
